# TAAR1 antag: antagonists of human TAAR1; Q96RJ0; CHO RD-HGA16 TAAR1, Fluo-8 calcium fluorescence, antagonist; inhibition, % at 3 µM; 1.5% of 360,000 active;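 active = inhibition above a per-plate cutoff, the mean inhibition of test compounds on that plate plus 3 SD, cut at about 49% in these data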;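 also: 0% = DMSO plus EC80 beta-PEA response and 100% = DMSO alone without agonist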
#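 Assay system: CHO-derived RD-HGA16 cells stably expressing human TAAR1 plus Gα16. Timing: 140 s kinetic read after compound, 140 s after agonist. Technique: kinetic Fluo-8 calcium fluorescence measurement. Measure: % inhibition of agonist calcium response.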
# OX1R antag-1: OX1R (human) antagonism; 1.8% of 330,000 active; AID 485270; OX1R-expressing cells, FRET antagonist read-out; inhibition, % at 6.6 µM; in the data active = inhibition mostly above about 38%, no sharp cut-off; inactive = mostly below about 40%;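 also: 0% = agonist challenge alone and 100% = reference antagonist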
# OX1R antag-2: blocks the human orexin 1 receptor; O43613; CHO/OX1R cells, Fluo-8 calcium fluorescence, orexin A; inhibition, % at 5 µM; 0.43% of 330,000 active; AID 434989;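 active = inhibition above its plate's threshold, mean inhibition of all tested compounds on the plate plus 3 SD, cut at about 37% in these data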;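 also: 0% = orexin A challenge wells and 100% = SB-334867-A antagonist wells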
# CHO parental Ca: counter-screen for OX1R antagonists: effect in parental CHO cells. 0.63% of 330,000 active. parental CHO-K1, ATP-induced calcium, Fluo-8 fluorescence. AID 463079. inhibition, % at 5.6 µM;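 active = inhibition above that plate's mean sample inhibition plus 3 SD, cut at about 26% in these data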;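 also: 0% = ATP-challenged DMSO wells and 100% = DMSO wells without ATP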
#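 Test system: untransfected parental CHO cell line; also added: ATP stimulus; dosing: 5.6 µM, single dose; signal: calcium-sensitive Fluo-8 fluorescence; measure: percent inhibition of ATP-evoked calcium rise, normalized to controls; benchmarks: low control ATP plus DMSO, high control DMSO only; replication: one well per compound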
# GPR7 antagonist: human neuropeptides B/W receptor 1 antagonism; GPR7-expressing cells, fluorescence antagonist assay; inhibition, % at 4.4 µM; P48145; 1.1% of 290,000 active; in the data active = inhibition above about 16%, passing the limit was not always enough;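 also: cells stimulated with the agonist NPW; 0% = agonist with vehicle and 100% = vehicle without agonist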
# Target sequence (P48145 whole entry, looked up): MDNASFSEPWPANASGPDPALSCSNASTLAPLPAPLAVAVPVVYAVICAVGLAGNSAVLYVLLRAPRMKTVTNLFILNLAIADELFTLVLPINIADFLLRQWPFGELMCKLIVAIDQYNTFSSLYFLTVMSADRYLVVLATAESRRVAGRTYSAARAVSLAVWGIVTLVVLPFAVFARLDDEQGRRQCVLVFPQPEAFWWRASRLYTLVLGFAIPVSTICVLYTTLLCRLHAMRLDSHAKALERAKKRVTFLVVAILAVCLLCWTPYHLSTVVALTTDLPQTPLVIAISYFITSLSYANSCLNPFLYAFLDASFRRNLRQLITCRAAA
# TAAR1 ag: agonists of human TAAR1. Q96RJ0. CHO RD-HGA16 TAAR1, Fluo-8 calcium fluorescence; vehicle wells 0%, saturating PEA agonist 100%. activation, % at 3 µM. 0.99% of 360,000 active. AID 624467;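 active = activation above the mean activation of all test compounds in the run plus 3 SD, cut at about 38% in these data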
#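 Test system: RD-HGA16 (CHO) cells co-expressing Gα16 and hTAAR1; dosing: one-point dosing at 3 µM (nominal); timing: 17-24 h seeding, 75 min 37 °C dye, 30 min RT; signal: kinetic Fluo-8 calcium fluorescence; read-out basis: % activation relative to PEA EC100 response; controls: DMSO and PEA EC100; replicates: n 1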
# The depositor's hits bear a star; x = not tested or not shown. This is a sample that favours compounds with a hit; in the whole collection about 4.5% have one here.
SMILES,TAAR1 antag,OX1R antag-1,OX1R antag-2,CHO parental Ca,GPR7 antagonist,TAAR1 ag
CCN(CC)S(=O)(=O)c1ccc(N2CCc3ccccc3C2)nc1,-1,10,-17,-13,-10,2
COCCNC(=O)C(c1ccc(F)cc1)N(Cc1cccs1)C(=O)CCC(=O)Nc1ccccn1 (stereo unspecified),1,76*,17,-18,-7,0
CC(=O)NC1(C(F)(F)F)NC(=O)N(CCc2ccccc2)C1=O (stereo unspecified),-3,4,-3,2,5,-1
O=C(CN1C(=O)c2ccc([N+](=O)[O-])cc2C1=O)Nc1cc(S(=O)(=O)N2CCOCC2)ccc1Cl,-2,43,-15,-17,x,2
O=C(NCCc1ccc(Cl)cc1)Nc1ccc(Cl)cc1,30,10,-9,5,-11,42*
CCCCOc1ncnc2c1[nH]c1ccc(C)cc12,18,28,7,56*,2,-2
COc1ccc(C(=O)Nc2cccc(/C=C(\CCC(=O)O)c3nc4ccccc4s3)c2)cc1,52*,22,-12,-10,-5,13
Cc1ccc(CNC(=O)C(NS(=O)(=O)c2cccc3nsnc23)C(C)C)cc1 (stereo unspecified),-19,38,-18,-12,-17,4
C[n+]1ccccc1/C=C/c1ccc(C#N)cc1,-2,19,-7,-10,-8,0
COc1ccc(CCCC(=O)NC(C)c2ccccc2)cc1 (stereo unspecified),13,8,-22,-15,-8,-1
Cc1nc(/N=C(\N)NC(=O)c2ccccc2)nc2ccccc12,x,72*,27,-22,-9,x
O=c1[nH]c(CSc2nc3ccccc3[nH]2)nc2c1cnn2-c1ccccc1,42,106*,90*,52*,-5,13
COc1ccccc1CN1CC(C(=O)N2CCC(C(=O)c3ccccc3)CC2)CCC1=O (stereo unspecified),-15,21,-8,-22,-3,2
CC(=O)Nc1ccc(NC(=O)COC(=O)C2(c3ccc(Cl)cc3)CCCC2)cc1,49*,17,-12,-4,2,39*
Cc1cc(C)cc(C(=O)OCC(=O)NCc2cccs2)c1,-12,20,-7,-8,26*,1
CCOC(=O)C1CCCN(CC(O)COc2ccc(OC)cc2C(C)(C)C)C1 (stereo unspecified),48,6,-43,-16,-1,39*
O=S(=O)(Nc1cccc(Cl)c1)c1cccc(-n2cnnn2)c1,-2,6,0,0,x,4
S=c1[nH]nc(-c2cccs2)n1/N=C/c1c(Cl)cccc1Cl,53*,108*,51*,34*,-19,48*
CCN(Cc1ccccc1)Cc1nc(CCc2ccccc2)no1,17,3,-14,-19,-18,5
Cc1ccsc1C(=O)OCC(=O)Nc1sccc1C(N)=O,24,47,-20,-11,2,42*
O=C(CCc1nnc(C2CCCCC2)o1)N1CCN(c2ccccc2F)CC1,-23,22,-24,46*,-10,1
O=C(CCCN1C(=O)/C(=C/c2ccc3c(c2)OCO3)SC1=S)Nc1cccc(C(=O)O)c1,-14,54*,7,-17,12,3
NC(COCc1ccccc1)c1csc(Nc2ccccn2)n1 (stereo unspecified),5,x,x,x,x,19
CCc1ccc(OCCCC(=O)NCc2ccco2)cc1,-17,8,-16,-8,0,-1
CC1CC(=O)NN=C1c1ccc(NCCO)c([N+](=O)[O-])c1 (stereo unspecified),-1,59*,4,-11,-9,7
CCC(C)Sc1cc(-c2nc3cc(C)ccn3c2NC2CCCCC2)ccc1OC (stereo unspecified),21,8,22,-2,x,10
CC(=O)c1c(O)c(C)c(O)c2c1OC1=Cc3c(c(C)nn3C)C(=O)C12C (stereo unspecified),-5,x,x,x,x,1

# Screens: PubChem BioAssay, The Scripps Research Institute Molecular Screening Center
